Experimental data of several laboratories.
Target: MAP/microtubule affinity-regulating kinase 3 (MARK3, Homo sapiens, UniProt P27448)

Structure (SMILES) | assay | conditions | quantity | value
CC(C)(C)c1cc(C=C(C#N)C#N)cc(Br)c1O | enzyme activity, inhibitor | 0.5 µM | remaining activity | 105%
Cn1cc(-c2cc(F)cc(N3CCn4c(cc5c4CCCC5)C3=O)c2CO)cc(Nc2ccc(N3CCN(C4COC4)CC3)cn2)c1=O | enzyme activity, inhibitor | 0.1 µM | inhibition | 6%
COc1ncccc1-c1cnn2ccc(N3CCN(C(=O)OC(C)C)CC3)nc12 | binding, competition with immobilised ligand | 1 µM | remaining binding | 96%
Cn1cncc1[C@](O)(COc1ccc(C#N)cc1-c1ccc(OC(F)(F)F)cc1)c1ccc(C#N)cc1 | cell-free assay, competition with immobilised ligand | 1 µM | remaining binding | 100%
O=c1[nH]c2ccccc2n1C1CCN(Cc2ccc(-c3[nH]c4cc5ncnc5cc4nc3-c3ccccc3)cc2)CC1 | cell-free assay | 0.5 µM | remaining signal | 103%
Cc1nn(C)cc1-c1nc2c(N3CCN(Cc4ccc(Cl)cc4)CC3)c(Cl)cnc2[nH]1 | binding, competition with immobilised ligand | 1 µM | remaining binding | 45%
Nc1ncc(-c2nc(N3CCOCC3)nc(N3CCOCC3)n2)c(C(F)F)n1 | binding, competition with immobilised ligand | 10 µM | remaining binding | 100%
COc1cc(Nc2ncc(F)c(Nc3ccc4c(n3)NC(=O)C(C)(C)O4)n2)cc(OC)c1OC | binding, competition with immobilised ligand | 10 µM | inhibition | 63%
